For one experiment, the system named is WI-38. The settings on record: human normal fibroblast cell line WI-38; cited from earlier work.
Experiment [1] concerns the target T1, SF3B subunit of the spliceosome (Homo sapiens, UniProt O75533+Q7RTV0). The settings on record: cited from earlier work.
The next experiment relates to human cells. The settings on record: cited from earlier work.
The target in experiment [2] is T1, SF3B subunit of the spliceosome. In words: In vitro splicing assay. To be noted: for reduction in splicing inhibitory potency compared to herboxidiene: relative to herboxidiene. The experiment is classed as biochemical. In a few lines:
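Radiolabeled RNA splicing substrate incubated in human cell nuclear extract with a dose range of test compound or DMSO control. RNA resolved by denaturing PAGE and bands quantified by phosphorimaging. Splicing efficiency is mRNA over total substrate RNA, normalised to DMSO. IC50 (half-maximal reduction of splicing versus DMSO) is from nonlinear regression, [inhibitor] vs normalised response, on three independent measurements, with 95% confidence intervals.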

Usually IC50 stands for the midpoint of a concentration-inhibition curve. A lower IC50 goes with higher potency.

As to `CO[C@H]([C@@H](C)[C@H]1O[C@]1(C)C[C@H](C)/C=C/C=C(\C)[C@H]1O[C@@H](CC(=O)O)CC[C@@H]1C)[C@@H](C)O` [herboxidiene], in the experiment with WI-38, the cell cycle arrest result is “induces both G1 and G2/M cell cycle arrest”.

Take C6 desmethyl herboxidiene [Compound 8]: in experiment [1], the splicing inhibitory activity entry is given as “slightly lower splicing inhibitory activity”. Further, the “anticancer activity in human cells” value in the experiment on human cells is “slightly lower”.

Regarding `C=C1CC[C@H](CC(=O)O)O[C@@H]1/C(C)=C/C=C/[C@@H](C)C[C@@]1(C)O[C@@H]1[C@H](C)[C@@H](OC)[C@@H](C)O` [Compound 12, 2-((2R,6S)-6-((S,2E,4E)-7-((2R,3R)-3-((2R,3R,4R)-4-hydroxy-3-methoxypentan-2-yl)-2-methyloxiran-2-yl)-6-methylhepta-2,4-dien-2-yl)-5-methylenetetrahydro-2H-pyran-2-yl)acetic acid], the IC50 in experiment [2] came to 0.4 µM.

As for `CO[C@H]([C@@H](C)[C@H]1O[C@]1(C)C[C@H](C)/C=C/C=C(\C)[C@H]1O[C@@H](CC(=O)O)CCC12CC2)[C@@H](C)O` [Compound 14, 2-((4S,6R)-4-((S,2E,4E)-7-((2R,3R)-3-((2R,3R,4R)-4-hydroxy-3-methoxypentan-2-yl)-2-methyloxiran-2-yl)-6-methylhepta-2,4-dien-2-yl)-5-oxaspiro[2.5]octan-6-yl)acetic acid], in experiment [2], half-maximal inhibition (IC50) was put at 5.2 µM. Besides, the “loss of splicing inhibitory activity compared to gem-dimethyl derivative” value in experiment [2] (relative to gem-dimethyl derivative 15) is 5 fold.

Take `CO[C@H]([C@@H](C)[C@H]1O[C@]1(C)C[C@H](C)/C=C/C=C(\C)[C@H]1O[C@@H](CC(=O)O)CCC1(C)C)[C@@H](C)O` [Compound 15, 2-((2R,6S)-6-((S,2E,4E)-7-((2R,3R)-3-((2R,3R,4R)-4-hydroxy-3-methoxypentan-2-yl)-2-methyloxiran-2-yl)-6-methylhepta-2,4-dien-2-yl)-5,5-dimethyltetrahydro-2H-pyran-2-yl)acetic acid]: in experiment [2], the “reduction in splicing inhibitory potency compared to herboxidiene” value is listed as 3 fold.

In the case of `CO[C@H]([C@@H](C)[C@H]1O[C@]1(C)C[C@H](C)/C=C/C=C(\C)[C@H]1O[C@@H](CC(=O)O)CC[C@H]1C)[C@@H](C)O` [Compound 13, 2-((2R,5R,6S)-6-((S,2E,4E)-7-((2R,3R)-3-((2R,3R,4R)-4-hydroxy-3-methoxypentan-2-yl)-2-methyloxiran-2-yl)-6-methylhepta-2,4-dien-2-yl)-5-methyltetrahydro-2H-pyran-2-yl)acetic acid], in experiment [2], the IC50 was 2.5 µM and the “reduction in splicing inhibitory potency compared to herboxidiene” value is “about 6 fold”.

Take 5(R)-hydroxy herboxidiene [Compound 6]: in experiment [1], the “splicing inhibition relative to herboxidiene” value is “slightly lower splicing inhibition than herboxidiene”.

The values above are taken from paper PMC8911528 (Organic & biomolecular chemistry, 2021).
